Results from different studies.
Compare with care: the assays were run in different laboratories.
Target: Serine/threonine-protein kinase VRK2 (VRK2, Homo sapiens, UniProt Q86Y07)

COc1cc(Cl)c(C(=O)N[C@@H](CN[C@H]2CC[C@@H](N)CC2)Cc2ccc(C#N)cc2)cc1-c1ccc(CN[C@H](C)c2ccc(C)cc2)o1  remaining activity (enzyme activity, inhibitor; 1 µM): 91%
Cc1ccc(Nc2nccc(N(C)c3ccc4c(C)n(C)nc4c3)n2)cc1S(N)(=O)=O  inhibition (enzyme activity, inhibitor; 0.3 µM): -16%
Cn1c2c(Cl)c(Cl)ccc2c2cc(N)[nH]c(=O)c21  ΔTm (thermal stability, DSF; 10 µM): 0.3 °C
CC(C)(C)c1nc(-c2cccc(NS(=O)(=O)c3c(F)cccc3F)c2F)c(-c2ccnc(N)n2)s1  remaining activity (enzyme activity, inhibitor, radiometric; 1 µM): 103%
CN(C)C(=O)Cn1cc(-c2nc([C@@](C)(c3ccc(-c4cnc(N)nc4)cc3)C3CC3)no2)cn1  remaining binding (cell-free assay, competition with immobilised ligand; 1 µM): 92%
CC(C)(O)[C@H]1CC[C@H](Nc2ccc3ncc(-c4cccc(C(F)(F)F)c4)n3n2)CC1  remaining activity (enzyme activity, inhibitor; 1 µM): 81.2%
CN(C)CC#Cc1ccc(OCCCc2sc(N3CCc4cccc(C(=O)Nc5nc6ccccc6s5)c4C3)nc2C(=O)O)c(F)c1  remaining binding (cell-free assay, competition with immobilised ligand; 1 µM): 100%
Cc1cc(NC(=O)c2cccc3cc(-c4cccc5[nH]nc(N)c45)ccc23)ccc1F  activity vs control (enzyme activity, inhibitor; 0.1 µM): 89%
CNC(=O)c1cc(Oc2ccc(NC(=O)Nc3ccc(Cl)c(C(F)(F)F)c3)cc2)ccn1  inhibition (enzyme activity, inhibitor; 0.3 µM): -15%
Cn1c2c(c3ccc(Cl)c(Cl)c31)C(C#N)C1(CCCC1)NC2=O (centres unmarked)  ΔTm (thermal stability, DSF; 10 µM): -0.2 °C
C[C@H](NC(=O)c1cnc2n1[C@](C)(Cc1ccc(C#N)cc1)C(=O)N2c1cc(Cl)c(F)c(Cl)c1)C(=O)NC1(c2ccccn2)CC1  remaining binding (cell-free assay, competition with immobilised ligand; 1 µM): 100%
CCCS(=O)(=O)Nc1ccc(F)c(C(=O)c2c[nH]c3ncc(-c4ccc(Cl)cc4)cc23)c1F  inhibition (enzyme activity, inhibitor; 1 µM): < 10%
Cn1c2c(c3ccc(Cl)c(Cl)c31)C(C#N)C(C)(C)NC2=O (centres unmarked)  ΔTm (thermal stability, DSF; 10 µM): 0.8 °C
c1ccc(N2CCN(Cc3nc4ccccc4[nH]3)CC2)nc1  remaining binding (binding, competition with immobilised ligand; 1 µM): 100%
Cc1ccc(C(=O)Nc2ccc(CN3CCN(C)CC3)c(C(F)(F)F)c2)cc1C#Cc1cnc2cccnn12  remaining activity (enzyme activity, inhibitor; 23.5 nM): 74%
Cn1c2c(c3ccccc31)C(C#N)C(C)(C)NC2=O (centres unmarked)  ΔTm (thermal stability, DSF; 10 µM): 0.2 °C
CCN(CC)CCNC(=O)c1c(C)[nH]c(/C=C2\C(=O)Nc3ccc(F)cc32)c1C  inhibition (enzyme activity, inhibitor; 0.3 µM): -19%
COc1ccc2c(O[C@@H]3C[C@H]4C(=O)N[C@]5(C(=O)O)CC5/C=C\CCCCC[C@H](NC(=O)OC5CCCC5)C(=O)N4C3)cc(-c3csc(NC(=O)C(C)C)n3)nc2c1C (some centres unmarked)  remaining binding (cell-free assay, competition with immobilised ligand; 1 µM): 79%
CCN(CC)c1ccc(C2=NNC(=O)CC2C)cc1[N+](=O)[O-] (centres unmarked)  remaining activity (enzyme activity, inhibitor; 10 µM): 95%
Cc1cc(-n2nc(Cc3cc(F)cc(C(F)(F)F)c3)nc2C)ccc1C(N)=O  remaining binding (cell-free assay, competition with immobilised ligand; 1 µM): 100%
N#CC1c2c([nH]c3c(Cl)c(Cl)ccc23)C(=O)NC12CCCCC2 (racemic)  ΔTm (thermal stability, DSF; 10 µM): -0.3 °C
FC(F)(F)c1ccc2c(c1)nc(-c1cccnc1)n2C1CC1  remaining binding (cell-free assay, competition with immobilised ligand; 1 µM): 100%
CCN1CCC2(CC1)NC(=O)c1c(c3ccc(Cl)c(Cl)c3n1C)C2C#N (racemic)  ΔTm (thermal stability, DSF; 10 µM): 0.1 °C
